# Data taken from publication PMC8161485 (ACS Central Science, 2021).
# Substitutions are numbered along the chain they refer to.
# Assays:
# heme oxygenase 1 (HO-1) = test: Induction of heme oxygenase 1 in primary AML specimens; assay type: cell-based, human; conditions: compared to vehicle-only control
# P450BM3 variant V-F10 = target: T1, P450BM3 variant V-F10 (Priestia megaterium, UniProt P14779, A181T/A185V/A198V/A291V/E253G/F206C/F82V/F88A/H237Q/L354V/P143S/R256S/S227R/T176I/V79F); test: Heme spin shift binding of MCL to P450 variant V-F10; set-up: species or system Bacillus megaterium
# T1 sequence (P14779 1-1049 V79F/F82V/F88A/P143S/T176I/A181T/A185V/A198V/F206C/S227R/H237Q/E253G/R256S/A291V/L354V): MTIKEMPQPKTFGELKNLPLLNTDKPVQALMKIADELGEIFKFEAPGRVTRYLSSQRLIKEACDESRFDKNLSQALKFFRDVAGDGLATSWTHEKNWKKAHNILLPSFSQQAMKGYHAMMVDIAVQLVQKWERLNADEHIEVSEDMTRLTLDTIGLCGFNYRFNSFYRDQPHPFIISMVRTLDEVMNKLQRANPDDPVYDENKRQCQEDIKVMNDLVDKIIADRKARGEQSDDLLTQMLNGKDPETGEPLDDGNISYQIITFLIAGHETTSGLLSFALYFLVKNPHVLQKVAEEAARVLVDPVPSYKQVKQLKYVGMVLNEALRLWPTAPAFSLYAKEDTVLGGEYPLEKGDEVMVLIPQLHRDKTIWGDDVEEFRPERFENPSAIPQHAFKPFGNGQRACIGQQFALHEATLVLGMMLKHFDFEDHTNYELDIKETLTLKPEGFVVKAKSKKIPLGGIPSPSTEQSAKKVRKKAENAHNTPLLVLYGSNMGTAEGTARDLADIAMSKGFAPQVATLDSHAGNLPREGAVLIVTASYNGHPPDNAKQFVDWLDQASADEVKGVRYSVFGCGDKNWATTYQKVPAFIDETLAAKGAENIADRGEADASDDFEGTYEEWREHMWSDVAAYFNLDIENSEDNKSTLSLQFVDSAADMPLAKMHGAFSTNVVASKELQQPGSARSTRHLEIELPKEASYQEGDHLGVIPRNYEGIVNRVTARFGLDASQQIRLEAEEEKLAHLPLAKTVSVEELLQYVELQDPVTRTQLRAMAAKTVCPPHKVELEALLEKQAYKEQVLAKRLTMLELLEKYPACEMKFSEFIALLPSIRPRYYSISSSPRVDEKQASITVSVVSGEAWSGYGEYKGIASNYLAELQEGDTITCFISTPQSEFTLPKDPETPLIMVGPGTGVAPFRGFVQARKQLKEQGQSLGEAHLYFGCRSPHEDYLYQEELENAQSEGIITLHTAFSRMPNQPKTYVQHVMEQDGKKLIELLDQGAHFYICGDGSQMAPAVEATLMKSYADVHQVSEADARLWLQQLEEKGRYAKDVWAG
# Procedure, shortened: (§1)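 Purified P450 (3 μM) in 50 mM potassium phosphate, pH 8.0, titrated with test compound (5–2000 μM) from a 50 mM ethanol stock. A difference spectrum (350–500 nm) was taken at each step. Absorbance change at 390/420 nm (high/low spin) was plotted against concentration, with KD from a nonlinear 1:1 binding fit. At least triplicate, room temperature.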
# [1] = test system: AML01 primary AML specimen; test: Cell viability of primary AML specimen AML01; assay type: cell-based; conditions: Homo sapiens, AML01, read-out: AML01 LC50
# Procedure, shortened: (§2)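 Primary AML samples came from consenting donors. Live mononuclear cells were isolated on a Ficoll-Paque density gradient and cryopreserved, with 40–70% viability after thawing. Cells were kept at 37 °C, humidified, 5% CO2.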
# [2] = test system: AML04 primary AML specimen; test: Cell viability of primary AML specimen AML04; assay type: cell-based; conditions: Homo sapiens, read-out: AML04 LC50
# Procedure, shortened: as §2
# P450BM3 variant V-H10 = target: T2, P450BM3 variant V-H10 (Priestia megaterium, UniProt P14779, A181T/A185V/A198V/A291V/E253G/F206C/F88A/H237Q/L354V/P143S/R256S/S227R/T176I/V79N); test: Heme spin shift binding of MCL to P450 variant V-H10; set-up: species or system Bacillus megaterium
# T2 sequence (P14779 1-1049 V79N/F88A/P143S/T176I/A181T/A185V/A198V/F206C/S227R/H237Q/E253G/R256S/A291V/L354V): T1 sequence (P14779 1-1049 V79F/F82V/F88A/P143S/T176I/A181T/A185V/A198V/F206C/S227R/H237Q/E253G/R256S/A291V/L354V) with F79N, V82F
# Procedure, shortened: as §1
compound,measurement,setting,value
"C=C1C(=O)O[C@H]2[C@H]1CCC(C)=C1CC[C@@](C)(O)[C@@H]12 [MCL, micheliolide]",induction of heme oxygenase 1 (HO-1),heme oxygenase 1 (HO-1),Dose-dependent induction
same,Kd,P450BM3 variant V-F10,88 ± 18 µM
same,CC50,[1],18.8 µM
same,CC50,[2],22.1 µM
same,Kd,P450BM3 variant V-H10,590 ± 90 µM
